Results filed as inconclusive are left out.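 Rule for the calls, unless noted: active = cell viability at or below a set limit in both duplicate runs, the limit being the all-compound median minus 4 SD (cut at about 23% in these data, passing the limit was not always enough); inconclusive = no clear call, values can overlap the other calls; inactive = the rest.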
Key:
[1] = S. cerevisiae growth inhibition in permissive medium (OD615), pilot counter-assay for S. cerevisiae lifespan shortening project, permissive growth control (AID 705;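 active = growth inhibition above 25% in both replicates, a cutoff set 3 SD above the mean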); details: OD615, 24 h, at 10 µM, hits give high values
In short: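 Material: engineered DeaD yeast; Compound: one dose 10 µM, DMSO 0.25% final; Detection: absorbance (optical density) at 615 nm; Buffer or medium: permissive raffinose/galactose medium; Timing: 24 h exposure, 30 °C.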

[2] = S. cerevisiae growth inhibition in restrictive medium, OD615, pilot screen, restrictive growth control, yeast lifespan reduction project (AID 706;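 active = growth inhibition above a set limit, 3 SD over mean compound inhibition, in both replicates, cut at about 43% in these data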;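 note: modified DeaD lifespan yeast strain shifted to restrictive glucose medium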); details: OD615, 48 h, at 10 µM, hits give high values
In short: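 Buffer or medium: restrictive glucose medium (CSMM-D); test system: modified S. cerevisiae; doses: single dose of 10 µM compound final, 0.25% DMSO; schedule: 48 h compound exposure at 30 °C; detection: absorbance (optical density) measured at 615 nm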

[3] = doxorubicin toxicity protection in MRP-1 cells – H69AR cells, CellTiter-Glo, duplicate, MRP-1 activator project, pilot screen (AID 807;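 active = viability increase at or above a cutoff of the median across tested compounds plus 3 SD, cut at about 8.5% in these data, passing the limit was not always enough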;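 note: compound pretreatment 18-22 h then 72 h combined with doxorubicin; 0% = doxorubicin alone and 100% = vehicle without doxorubicin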); details: H69AR viability with doxorubicin, CellTiter-Glo luminescence; at 10 µM; hits give high values
[4] = viability of HCT116 without oncogenic beta-catenin – human colon tumor cells, pilot screen (AID 823); details: HCT116 beta-catenin knockout viability, CellTiter-Glo, 60 h; at 10 µM; hits give low values;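 note: 0% = wells killed by 20 µM Hyamine and 100% = untreated DMSO cell wells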
[5] = viability of PTEN-null HCT116 cells – cell-based, HCT116 clonal line, CellTiter-Glo, pilot screen (AID 824;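 active = viability at or below 27.92% in each of two runs, the all-compound median minus 4 SD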;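 note: 0% = 20 µM Hyamine control and 100% = vehicle cell control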); details: HCT116 PTEN-deleted viability, 60 h, at 10 µM, hits give low values
[6] = RAM pathway blockade in budding yeast – dse1pr::URA3 reporter, 5-FOA selection, pilot screen (AID 869;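 active = inhibition over a set limit, the all-compound mean plus 3 SD, in both replicate runs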;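 note: 0% = DMSO wells with no growth and 100% = 10 µM 1-NA-PP1 with full growth; RAM network block rescues cells from 5-FOA so hits raise OD615 growth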); details: S. cerevisiae dse1pr::URA3 5-FOA growth, OD615, 2 d; at 10 µM; hits give high values; strain carries analog-sensitive mutant Cbk1 kinase
[7] = RAM signaling pathway blockade in yeast – S. cerevisiae, Pdr1DBD-CYC8 efflux-inhibited sensitized strain, primary screen (AID 1298;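 active = RAM network inhibition above 8.4% in each of two replicates, 3 SD over the compound average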;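 note: 0% = DMSO untreated cells without growth and 100% = 10 µM 1-NA-PP1 full growth; higher means more yeast growth rescued from 5-FOA killing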); details: S. cerevisiae cbk1-as DSE1-URA3 strain, 5-FOA growth OD615, 2 d; at 50 µM; hits give high values

O=C(Cn1nnc(-c2ccccc2F)n1)Nc1cccc2ncccc12
inactive: growth inhibition [1] 1.42% | growth inhibition [2] -14.2% | viability increase [3] -2.32% | viability [4] 103% | viability [5] 98% | inhibition [6] 1.36% | RAM network inhibition [7] 2.23%

COc1ccccc1NC(=O)CSc1nc2sc(C)c(C)c2c(=O)n1Cc1ccco1
inactive: growth inhibition [1] 9.68% | growth inhibition [2] 9.95% | viability increase [3] -3.07% | viability [4] 91% | viability [5] 92% | inhibition [6] 2.17% | RAM network inhibition [7] 3.57%

CCN(CC)Cc1c[nH]c2c(C(=O)OC)cccc12
inactive: growth inhibition [1] -11.4% | growth inhibition [2] -23.5% | viability increase [3] -4.51% | viability [4] 101% | viability [5] 94.9% | inhibition [6] 2% | RAM network inhibition [7] -1.31%

Cc1ccccc1-c1nnc(SCC(=O)Nc2ccc3c(c2)OCCO3)n1N
inactive: growth inhibition [1] -1.12% | growth inhibition [2] 10.1% | viability increase [3] -2.18% | viability [4] 96.7% | viability [5] 91.7% | inhibition [6] 0.6% | RAM network inhibition [7] -0.27%

N#CC1=C(SCc2ccccc2)NC(=O)CC1c1ccc(O)cc1 (centres undefined)
inactive: growth inhibition [1] -12.2% | growth inhibition [2] -15.2% | viability increase [3] -2.66% | viability [4] 98.2% | viability [5] 96.6% | inhibition [6] 0.67% | RAM network inhibition [7] 1.25%

COc1ccccc1NC(=O)NCCN1C(=O)C2C3C=CC(C3)C2C1=O (centres undefined)
inactive: growth inhibition [1] -16.2% | growth inhibition [2] -7.88% | viability increase [3] -0.36% | viability [4] 106% | viability [5] 105% | inhibition [6] 1.71% | RAM network inhibition [7] 5.38%

O=C(Nc1nccs1)c1ccc(Cl)s1
inactive: growth inhibition [1] -0.705% | growth inhibition [2] 4.79% | viability increase [3] 1.01% | viability [4] 96.3% | viability [5] 94.9% | inhibition [6] -0.025% | RAM network inhibition [7] -1.54%

CCCn1c(CNC(=O)c2cccs2)nc2ccccc21
inactive: growth inhibition [1] -9.53% | growth inhibition [2] -7.64% | viability increase [3] -1.28% | viability [4] 101% | viability [5] 103% | inhibition [6] 2.32% | RAM network inhibition [7] 2.11%

Cc1c(C(=O)NCc2ccc3c(c2)OCO3)oc2ccc(S(=O)(=O)N3CCCCCC3)cc12
inactive: growth inhibition [1] -14% | growth inhibition [2] -7.72% | viability increase [3] -1.19% | viability [4] 77.5% | viability [5] 77.3% | inhibition [6] 1.82% | RAM network inhibition [7] 10.9%

C=CCc1c(C)nc(SCc2nc3ccccc3c(=O)[nH]2)[nH]c1=O
inactive: growth inhibition [1] 3.73% | growth inhibition [2] 15.9% | viability increase [3] 0.9% | viability [4] 94.2% | viability [5] 96.7% | inhibition [6] 0.91% | RAM network inhibition [7] 1.65%

OCCNCCCCCOc1ccc(F)cc1
inactive: growth inhibition [1] -1.2% | growth inhibition [2] -16.2% | viability increase [3] -1.34% | viability [4] 96.2% | viability [5] 94.5% | inhibition [6] 2.19% | RAM network inhibition [7] 0.69%

CCC1Oc2ccc(C)cc2N(CC(=O)N2CCN(c3ccc(F)cc3)CC2)C1=O (centres undefined)
inactive: growth inhibition [1] 5.46% | growth inhibition [2] 11.1% | viability increase [3] -3.35% | viability [4] 90% | viability [5] 83.5% | inhibition [6] -0.495% | RAM network inhibition [7] -0.06%

Cn1c(NC(=O)CCc2ccccc2)cc(=O)n(C)c1=O
inactive: growth inhibition [1] -8.68% | growth inhibition [2] -8.72% | viability increase [3] -3.77% | viability [4] 102% | viability [5] 96.9% | inhibition [6] 0.855% | RAM network inhibition [7] -0.05%

CC1(C)CC(=O)N(CC(=O)N2CCN(c3ncccn3)CC2)c2ccccc2S1(=O)=O
inactive: growth inhibition [1] -6.82% | growth inhibition [2] -9.5% | viability increase [3] 0.27% | viability [4] 102% | viability [5] 91.8% | inhibition [6] 0.48% | RAM network inhibition [7] -0.32%

COc1ccc(CCN=C2SCC(=O)N2C)cc1OC
inactive: growth inhibition [1] 3.32% | growth inhibition [2] 1.86% | viability increase [3] -0.79% | viability [4] 102% | viability [5] 97% | inhibition [6] 2.14% | RAM network inhibition [7] 6.13%

Cc1ccccc1NC(=O)CN(C)S(=O)(=O)c1cccc2cccnc12
inactive: growth inhibition [1] -2.9% | growth inhibition [2] -1.7% | viability increase [3] -0.34% | viability [4] 105% | viability [5] 95.7% | inhibition [6] 1.74% | RAM network inhibition [7] 2.49%

CNc1oc(C)nc1S(=O)(=O)c1ccccc1
inactive: growth inhibition [1] -13.1% | growth inhibition [2] -7.71% | viability increase [3] -0.15% | viability [4] 99.9% | viability [5] 98.1% | inhibition [6] 1.98% | RAM network inhibition [7] 0.25%

Cc1nc2sc(C(c3ccccc3)N3CCN(C)CC3)c(O)n2n1 (centres undefined)
inactive: growth inhibition [1] -3.65% | growth inhibition [2] 8.75% | viability increase [3] 0.48% | viability [4] 100% | viability [5] 103% | inhibition [6] 2.15% | RAM network inhibition [7] 2.45%

Cc1cc(Nc2ccc(Br)cc2)n2nc(C)nc2n1
inactive: growth inhibition [1] -14% | growth inhibition [2] -2.33% | viability increase [3] -2.63% | viability [4] 96.2% | viability [5] 88.3% | inhibition [6] 2.85% | RAM network inhibition [7] 4.46%

O=c1sc(N2CCN(c3ccccc3F)CC2)nc2ccsc12
inactive: growth inhibition [1] -7.07% | growth inhibition [2] -8.01% | viability increase [3] -1.94% | viability [4] 85.3% | viability [5] 81.9% | inhibition [6] 3.63% | RAM network inhibition [7] 7.46%

COc1ccc2c(=O)c(N3C(=O)c4ccccc4C3=O)c(C)oc2c1
inactive: growth inhibition [1] -11.8% | growth inhibition [2] -0.32% | viability increase [3] -1.12% | viability [4] 94.2% | viability [5] 92.6% | inhibition [6] -0.25% | RAM network inhibition [7] 1.33%

O=C(Nc1ccccc1)OCC1CCCN2CCCCC12 (centres undefined)
inactive: growth inhibition [1] -12.9% | growth inhibition [2] -13.1% | viability increase [3] -0.94% | viability [4] 95.7% | viability [5] 97.4% | inhibition [6] 0.69% | RAM network inhibition [7] 3.65%

O=C(Cn1ncc2c1-c1ccccc1OC2)N1CCN(Cc2ccc3c(c2)OCO3)CC1
inactive: growth inhibition [1] -1.44% | growth inhibition [2] 10.4% | viability increase [3] -3.39% | viability [4] 84.7% | viability [5] 90.2% | inhibition [6] 1.9% | RAM network inhibition [7] 2.06%

O=C(Nc1cc(=O)c2ccccc2o1)N1CCOCC1
inactive: growth inhibition [1] 1.73% | growth inhibition [2] -7.41% | viability increase [3] -2.39% | viability [4] 103% | viability [5] 103% | inhibition [6] 2.6% | RAM network inhibition [7] 1.4%

O=C(CCc1nc2ccccc2[nH]1)N1CCN(C(=O)c2ccco2)CC1
inactive: growth inhibition [1] -9.21% | growth inhibition [2] -5.44% | viability increase [3] -0.98% | viability [4] 101% | viability [5] 96.7% | inhibition [6] 0.87% | RAM network inhibition [7] 1.88%

CNC(=O)N(C1=NCC(C)(C)S1)c1ccc(F)c(Cl)c1
inactive: growth inhibition [1] -4.53% | growth inhibition [2] -16.6% | viability increase [3] -6.94% | viability [4] 40.4% | viability [5] 35.7% | inhibition [6] 1.26% | RAM network inhibition [7] 4.61%

Nc1nnc(CCc2ccccc2)s1
inactive: growth inhibition [1] -1.91% | growth inhibition [2] 8.1% | viability increase [3] 0.12% | viability [4] 96.2% | viability [5] 98.9% | inhibition [6] 1.77% | RAM network inhibition [7] 0.62%
